Laboratory results taken from article PMC4570851 (Bioorganic & medicinal chemistry letters, 2012).
Where no end group is shown, it is not given here. [ ]: non-standard residue; d: D form.

Target: T1, sPLA2-IIA-integrin αvβ3 interaction (Homo sapiens, UniProt P14555)
T1 sequence (P14555 21-144): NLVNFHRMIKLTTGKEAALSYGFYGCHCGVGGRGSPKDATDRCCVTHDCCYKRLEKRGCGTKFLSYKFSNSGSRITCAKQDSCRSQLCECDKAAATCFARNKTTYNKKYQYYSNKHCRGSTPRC
Assay: cell adhesion inhibition assay: αvβ3-K562 cells on immobilized sPLA2-IIA
Assay type: cell-based
Details: for IC50 / Max. Inhibition: αvβ3-K562 cells, immobilized sPLA2-IIA, means ± S.E. (n=3); for IC50: compounds 10 to 500 μM, 30 min, cells 1 h at 37 °C; for inhibition of the sPLA2-IIA-integrin interaction (in words): αvβ3-K562 cell adhesion to immobilized sPLA2-IIA; for Max. Inhibition: adhesion without inhibitors as 100%, adhesion to BSA only as 0%
Summary of the method: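 Wells coated with sPLA2-IIA and blocked with BSA, then preincubated 30 min with test compound (10 to 500 μM). K562 erythroleukemia cells transfected to overexpress integrin αvβ3 were added for 1 h at 37 °C. Bound cells were quantified by phosphatase assay. IC50 and maximum inhibition came from dose-response data, with no-inhibitor adhesion as 100% and BSA-only as 0%. n=3.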

Row | Molecule | IC50 | inhibition of the sPLA2-IIA-integrin interaction (in words) | Max. Inhibition
1 | R-Gly-Arg*-Gly-Asp*-Asp*-Asp* (G[dR]G[dD][dD][dD]-NH2; not fully specified (N-terminus)) [Cmpd21] | 71 ± 18 µM |  | 
2 | Ala-Trp-Asp*-Ile [Cmpd8-5] |  | not inhibitory | N/A (N/A, “not active’ (<30% inhibition))
3 | R-Gly-Arg*-Gly-Asp* (G[dR]G[dD]-NH2; not fully specified (N-terminus)) [Cmpd21-4] | 155 ± 3.8 µM |  | 
4 | Cc1nc(NC(=O)c2ccccc2)sc1-c1cc(C(=O)N[C@@H](C)C(=O)O)[nH]n1 [Cmpd8-2, R-Ala] |  |  | N/A (N/A, “not active’ (<30% inhibition))
5 | Cc1nc(NC(=O)c2ccccc2)sc1-c1cc(C(=O)NCC(=O)O)[nH]n1 [Cmpd21-1, R-Gly] |  | active | 
6 | R-Ala-Trp-Asp*-Ile (AW[dD]I-NH2; not fully specified (N-terminus)) [Cmpd8] | 20 ± 1.3 µM |  | 
7 | Cc1nc(NC(=O)c2ccccc2)sc1-c1cc(C(=O)O)[nH]n1 [Cmpd8-1, R-OH] |  | not inhibitory | N/A (N/A, “not active’ (<30% inhibition))
8 | Gly-Arg*-Gly-Asp*-Asp*-Asp* [Cmpd21-6] |  | not inhibitory | N/A (N/A, “not active’ (<30% inhibition))
